Among the data in ChEMBL document CHEMBL1143969, “Synthesis and pharmacological evaluation of bicyclic SNC80 analogues with separated benzhydryl moiety” (Bioorg Med Chem, 2008) are Ki and inhibition values, retold here.

Molecules are shown by their SMILES.

Usually Ki stands for the equilibrium dissociation constant of an inhibitor or competing ligand from its target. A higher Ki goes with lower affinity. In general, inhibition refers to the share of the control response that was lost under treatment. A higher inhibition goes with a strong effect.

Assay [1] addresses T1, Mu-type opioid receptor (Homo sapiens, UniProt P35372). Put plainly: Displacement of [3H]naloxone from human mu opioid receptor expressed in CHOK1 cells. The class given is cell-based, CHO-K1. The essentials:
(§1)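 Membranes in Tris-HCl pH 7.4 + 0.06% BSA, premixed with wheatgerm agglutinin SPA beads; radioligand solution 10 nmol/L (stock), ~25% DMSO in added solutions. Incubated 150 min at rt, centrifuged 20 min at 500 rpm, counted by scintillation proximity. Naloxone defines non-specific binding. Ki determined where inhibition at 10 µM exceeded 50%.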
(In general: Displacement assays read how much labelled ligand stays bound in the presence of the test substance.)

Assay [2] deals with T2, Kappa-type opioid receptor (Homo sapiens, UniProt P41145). Put plainly: Displacement of [3H]C1-977 from human kappa opioid receptor expressed in HEK293 cells. In kind it is cell-based. The essentials:
(§2)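 SPA format as for mu: membranes diluted 1:34 in 50 mmol/L Tris-HCl, 0.05% NaN3, pH 7.4, mixed with wheatgerm agglutinin SPA beads; 150 min at rt, centrifugation, scintillation counting. Ki determined where inhibition at 10 µM exceeded 50%.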

The target in assay [3] is Nociceptin receptor (Homo sapiens) (UniProt P41146). Put plainly: Displacement of [3H]nociceptin from human ORL1 receptor expressed in HEK293 cells at 10 uM. The class given is cell-based.
Sequence of Nociceptin receptor (Homo sapiens) (P41146 whole entry): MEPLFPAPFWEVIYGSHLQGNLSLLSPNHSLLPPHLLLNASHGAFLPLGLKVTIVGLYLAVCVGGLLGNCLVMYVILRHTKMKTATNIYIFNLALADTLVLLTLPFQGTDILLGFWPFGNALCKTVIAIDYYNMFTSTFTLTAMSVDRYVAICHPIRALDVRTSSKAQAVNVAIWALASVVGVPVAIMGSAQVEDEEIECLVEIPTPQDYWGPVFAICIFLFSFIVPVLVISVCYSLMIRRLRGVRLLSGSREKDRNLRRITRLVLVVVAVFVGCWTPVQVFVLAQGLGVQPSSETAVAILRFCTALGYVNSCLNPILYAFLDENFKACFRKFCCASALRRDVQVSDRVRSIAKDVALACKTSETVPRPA
Assay [4] concerns the target T1, Mu-type opioid receptor. Put plainly: Displacement of [3H]naloxone from human mu opioid receptor expressed in CHOK1 cells at 10 uM. The class given is cell-based. The note with it: CHO-K1. In short, it runs like this:
as §1

For assay [5], the target named is T3, Delta-type opioid receptor (Homo sapiens, UniProt P41143). Put plainly: Displacement of [3H]deltorphine 2 from human delta opioid receptor expressed in CHOK1 cells at 10 uM. In kind it is cell-based. The following applies: CHO-K1. The essentials: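 Membranes diluted 1:87 in 50 mmol/L Tris-HCl, 5 mmol/L MgCl2, pH 7.4; radioligand solution 10 nmol/L (stock), 0.5% DMSO. Incubated 120 min at rt, filtered through PEI-soaked GF/B filters, washed three times with cold buffer, dried 1 h at 55 °C, scintillation counted. Naloxone defines non-specific binding. Ki determined where inhibition at 10 µM exceeded 50%.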
T3 sequence (P41143 whole entry): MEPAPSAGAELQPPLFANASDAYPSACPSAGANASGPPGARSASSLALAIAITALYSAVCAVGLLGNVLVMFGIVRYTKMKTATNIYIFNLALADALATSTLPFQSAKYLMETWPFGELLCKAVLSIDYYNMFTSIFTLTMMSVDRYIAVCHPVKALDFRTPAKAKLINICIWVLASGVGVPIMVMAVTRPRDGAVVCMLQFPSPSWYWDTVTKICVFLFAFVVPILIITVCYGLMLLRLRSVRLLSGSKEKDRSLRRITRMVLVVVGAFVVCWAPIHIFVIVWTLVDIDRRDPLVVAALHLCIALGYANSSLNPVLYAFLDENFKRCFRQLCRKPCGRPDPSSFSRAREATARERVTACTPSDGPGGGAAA

The target of assay [6] is T2, Kappa-type opioid receptor. Put plainly: Displacement of [3H]C1-977 from human kappa opioid receptor expressed in HEK293 cells at 10 uM. The class given is cell-based. In short, it runs like this:
as §2

Assay [7] concerns the target T3, Delta-type opioid receptor. Put plainly: Displacement of [3H]deltorphine 2 from human delta opioid receptor expressed in CHOK1 cells. In kind it is cell-based, CHO-K1. The essentials:
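Membranes diluted 1:87 in 50 mmol/L Tris-HCl, 5 mmol/L MgCl2, pH 7.4; radioligand solution 10 nmol/L (stock), 0.5% DMSO. Incubated 120 min at rt, filtered through PEI-soaked GF/B filters, washed three times with cold buffer, dried 1 h at 55 °C, scintillation counted. Naloxone defines non-specific binding.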

T1 sequence (P35372 whole entry): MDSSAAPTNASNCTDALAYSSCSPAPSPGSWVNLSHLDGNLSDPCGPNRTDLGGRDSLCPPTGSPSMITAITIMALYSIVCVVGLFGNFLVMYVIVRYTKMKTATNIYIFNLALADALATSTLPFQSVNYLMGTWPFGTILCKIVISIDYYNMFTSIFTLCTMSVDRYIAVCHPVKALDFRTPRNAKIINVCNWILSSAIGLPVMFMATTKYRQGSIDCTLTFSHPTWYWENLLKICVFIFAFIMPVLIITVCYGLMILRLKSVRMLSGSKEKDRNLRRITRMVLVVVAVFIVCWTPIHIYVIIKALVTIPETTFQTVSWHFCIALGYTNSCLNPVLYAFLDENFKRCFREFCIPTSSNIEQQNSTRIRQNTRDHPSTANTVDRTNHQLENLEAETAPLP
T2 sequence (P41145 whole entry): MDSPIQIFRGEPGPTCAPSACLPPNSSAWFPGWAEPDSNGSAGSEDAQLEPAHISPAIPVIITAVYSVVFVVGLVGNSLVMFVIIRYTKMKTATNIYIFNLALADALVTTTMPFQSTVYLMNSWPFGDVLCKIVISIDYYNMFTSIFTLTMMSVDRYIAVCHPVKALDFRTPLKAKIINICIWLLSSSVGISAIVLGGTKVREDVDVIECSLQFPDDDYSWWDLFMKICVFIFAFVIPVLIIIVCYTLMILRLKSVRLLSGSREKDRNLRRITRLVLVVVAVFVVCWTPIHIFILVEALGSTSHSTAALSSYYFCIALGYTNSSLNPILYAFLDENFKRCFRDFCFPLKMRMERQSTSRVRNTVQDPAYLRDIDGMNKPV

As to `C=CCN1C[C@@H]2C(c3ccccc3)=CC[C@H]1CN2Cc1ccc(C(=O)N(CC)CC)cc1`, the Ki is 6.8 µM in assay [1] and 0.89 µM in assay [2]. The inhibition in assay [3] turned out to be 9%; in assay [4], 56%; in assay [5] it was 14%; in assay [6], 76%.
In the case of `CCCN1C[C@@H]2[C@H](c3ccccc3)CC[C@H]1CN2Cc1ccc(C(=O)N(CC)CC)cc1`, the Ki in assay [1] was 5.7 µM; in assay [2] it was 2.4 µM. Further, the inhibition came to 1% in assay [3], 61% in assay [4], 4% in assay [5] and 63% in assay [6].
Regarding `C=CCN1C[C@@H]2[C@@H](c3ccccc3)CC[C@H]1CN2Cc1ccc(C(=O)N(CC)CC)cc1`, the Ki in assay [1] stood at 6.32 µM; in assay [2] it was 1.1 µM. For the same compound, the inhibition was found to be 14% in assay [3], 58% in assay [4], 34% in assay [5] and 76% in assay [6].
In the case of `CCCN1C[C@@H]2[C@@H](c3ccccc3)CC[C@H]1CN2Cc1ccc(C(=O)N(CC)CC)cc1`, the inhibition came to 3% in assay [3], 44% in assay [4], 4% in assay [5] and 49% in assay [6].
For `CCCN1C[C@@H]2C(c3ccccc3)=CC[C@H]1CN2Cc1ccc(C(=O)N(CC)CC)cc1`, the inhibition in assay [3] was determined as 45%; in assay [4] it was 55%; in assay [5], 20%; in assay [6], 22%.
Take `C=CCN1C[C@H]2C(c3ccccc3)=CC[C@@H]1CN2Cc1ccc(C(=O)N(CC)CC)cc1`: the values for the Ki in assay [1] and in assay [7] were 0.25 µM and 0.74 µM, respectively. In addition, the inhibition was less than 10% in assay [3], 91% in assay [4], 87% in assay [5] and 31% in assay [6].
As for `C=CCN1C[C@@H]2[C@H](c3ccccc3)CC[C@H]1CN2Cc1ccc(C(=O)N(CC)CC)cc1`, the Ki in assay [1] amounted to 7.3 µM; in assay [2] it was 1.7 µM. The inhibition in assay [3] amounted to 7%; in assay [4], 56%; in assay [5], 6%; in assay [6], 73%.
